Data published in paper PMC4233149 (Clinical cancer research : an official journal of the …, 2014).
Marks after values point to notes of the source that are not given here.

Assay: Phase I safety and tolerability, weekly
Assay type: in vivo, human
How it was run: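 Oral weekly dose escalation followed a 3+3 design (planned 90, 135, 200, 300mg, intermediate doses allowed), then a modified toxicity-probability-interval confirmation stage. A DLT was any drug-related CTCAE v3.0 ≥G4 hematological, ≥G3 febrile neutropenia or ≥G3 non-hematological toxicity. Safety visits, glucose, C-peptide and HbA1c monitoring followed a fixed schedule; AEs were graded by CTCAE v3.0.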

NC1(c2ccc(-c3nc4ccn5c(=O)[nH]nc5c4cc3-c3ccccc3)cc2)CCC1 [MK-2206]
Anorexia, number of AEs (90mg QW, G1, all cycles): 0 (0)
Dermatitis acneiform, number of AEs (90mg QW, G1, all cycles): 0 (0)
Diarrhea, number of AEs (90mg QW, G1, all cycles): 1 (1)
Dry skin, number of AEs (90mg QW, G1, all cycles): 0 (0)
Fatigue, number of AEs (90mg QW, G1, all cycles): 1 (1)
Nausea, number of AEs (90mg QW, G1, all cycles): 0 (0)
Pruritus, number of AEs (90mg QW, G1, all cycles): 0 (0)
Rash (all rash terms collated), number of AEs (90mg QW, G1, all cycles): 0 (0)
Stomatitis, number of AEs (90mg QW, G1, all cycles): 0 (0)
Vomiting, number of AEs (90mg QW, G1, all cycles): 1 (1)
Anorexia, number of AEs (90mg QW, G1, cycle 1): 0 (0)
Dermatitis acneiform, number of AEs (90mg QW, G1, cycle 1): 0 (0)
Diarrhea, number of AEs (90mg QW, G1, cycle 1): 1 (1)
Dry skin, number of AEs (90mg QW, G1, cycle 1): 0 (0)
Fatigue, number of AEs (90mg QW, G1, cycle 1): 1 (1)
Nausea, number of AEs (90mg QW, G1, cycle 1): 0 (0)
Pruritus, number of AEs (90mg QW, G1, cycle 1): 0 (0)
Rash (all rash terms collated), number of AEs (90mg QW, G1, cycle 1): 0 (0)
Stomatitis, number of AEs (90mg QW, G1, cycle 1): 0 (0)
Vomiting, number of AEs (90mg QW, G1, cycle 1): 1 (1)
Anorexia, number of AEs (135mg QW, G1, all cycles): 0 (0)
Dermatitis acneiform, number of AEs (135mg QW, G1, all cycles): 1 (1)
Diarrhea, number of AEs (135mg QW, G1, all cycles): 0 (0)
Dry skin, number of AEs (135mg QW, G1, all cycles): 0 (0)
Dysgeusia, number of AEs (135mg QW, G1, all cycles): 0 (0)
Fatigue, number of AEs (135mg QW, G1, all cycles): 0 (0)
Nausea, number of AEs (135mg QW, G1, all cycles): 0 (0)
Pruritus, number of AEs (135mg QW, G1, all cycles): 1 (1)
Rash (all rash terms collated), number of AEs (135mg QW, G1, all cycles): 1 (1)
Stomatitis, number of AEs (135mg QW, G1, all cycles): 0 (0)
Vomiting, number of AEs (135mg QW, G1, all cycles): 0 (0)
Anorexia, number of AEs (135mg QW, G1, cycle 1): 0 (0)
Dermatitis acneiform, number of AEs (135mg QW, G1, cycle 1): 1 (1)
Diarrhea, number of AEs (135mg QW, G1, cycle 1): 0 (0)
Dry skin, number of AEs (135mg QW, G1, cycle 1): 0 (0)
Dysgeusia, number of AEs (135mg QW, G1, cycle 1): 0 (0)
Fatigue, number of AEs (135mg QW, G1, cycle 1): 0 (0)
Nausea, number of AEs (135mg QW, G1, cycle 1): 0 (0)
Pruritus, number of AEs (135mg QW, G1, cycle 1): 1 (1)
Rash (all rash terms collated), number of AEs (135mg QW, G1, cycle 1): 1 (1)
Stomatitis, number of AEs (135mg QW, G1, cycle 1): 0 (0)
Vomiting, number of AEs (135mg QW, G1, cycle 1): 0 (0)
Dermatitis acneiform, number of AEs (150mg QW, G1, all cycles): 0 (0)
Diarrhea, number of AEs (150mg QW, G1, all cycles): 0 (0)
Dry skin, number of AEs (150mg QW, G1, all cycles): 0 (0)
Dysgeusia, number of AEs (150mg QW, G1, all cycles): 0 (0)
Fatigue, number of AEs (150mg QW, G1, all cycles): 0 (0)
Nausea, number of AEs (150mg QW, G1, all cycles): 0 (0)
Pruritus, number of AEs (150mg QW, G1, all cycles): 0 (0)
Rash (all rash terms collated), number of AEs (150mg QW, G1, all cycles): 0 (0)
Stomatitis, number of AEs (150mg QW, G1, all cycles): 0 (0)
Vomiting, number of AEs (150mg QW, G1, all cycles): 2 (2)
Dermatitis acneiform, number of AEs (150mg QW, G1, cycle 1): 0 (0)
Diarrhea, number of AEs (150mg QW, G1, cycle 1): 0 (0)
Dry skin, number of AEs (150mg QW, G1, cycle 1): 0 (0)
Dysgeusia, number of AEs (150mg QW, G1, cycle 1): 0 (0)
Fatigue, number of AEs (150mg QW, G1, cycle 1): 0 (0)
Nausea, number of AEs (150mg QW, G1, cycle 1): 0 (0)
Pruritus, number of AEs (150mg QW, G1, cycle 1): 0 (0)
Rash (all rash terms collated), number of AEs (150mg QW, G1, cycle 1): 0 (0)
Stomatitis, number of AEs (150mg QW, G1, cycle 1): 0 (0)
Vomiting, number of AEs (150mg QW, G1, cycle 1): 2 (2)
Anorexia, number of AEs (150mg QW, G2, all cycles): 0 (0)
Dermatitis acneiform, number of AEs (150mg QW, G2, all cycles): 0 (0)
Diarrhea, number of AEs (150mg QW, G2, all cycles): 0 (0)
Dry skin, number of AEs (150mg QW, G2, all cycles): 0 (0)
Dysgeusia, number of AEs (150mg QW, G2, all cycles): 0 (0)
Fatigue, number of AEs (150mg QW, G2, all cycles): 0 (0)
Nausea, number of AEs (150mg QW, G2, all cycles): 1 (1)
Pruritus, number of AEs (150mg QW, G2, all cycles): 0 (0)
Rash (all rash terms collated), number of AEs (150mg QW, G2, all cycles): 0 (0)
Stomatitis, number of AEs (150mg QW, G2, all cycles): 0 (0)
Vomiting, number of AEs (150mg QW, G2, all cycles): 0 (0)
Anorexia, number of AEs (150mg QW, G2, cycle 1): 0 (0)
Dermatitis acneiform, number of AEs (150mg QW, G2, cycle 1): 0 (0)
Diarrhea, number of AEs (150mg QW, G2, cycle 1): 0 (0)
Dry skin, number of AEs (150mg QW, G2, cycle 1): 0 (0)
Dysgeusia, number of AEs (150mg QW, G2, cycle 1): 0 (0)
Fatigue, number of AEs (150mg QW, G2, cycle 1): 0 (0)
Nausea, number of AEs (150mg QW, G2, cycle 1): 1 (1)
Pruritus, number of AEs (150mg QW, G2, cycle 1): 0 (0)
Rash (all rash terms collated), number of AEs (150mg QW, G2, cycle 1): 0 (0)
Stomatitis, number of AEs (150mg QW, G2, cycle 1): 0 (0)
Vomiting, number of AEs (150mg QW, G2, cycle 1): 0 (0)
Anorexia, number of AEs (150mg QW, G3, all cycles): 0 (0)
Dermatitis acneiform, number of AEs (150mg QW, G3, all cycles): 0 (0)
Diarrhea, number of AEs (150mg QW, G3, all cycles): 0 (0)
Dry skin, number of AEs (150mg QW, G3, all cycles): 0 (0)
Dysgeusia, number of AEs (150mg QW, G3, all cycles): 0 (0)
Fatigue, number of AEs (150mg QW, G3, all cycles): 0 (0)
Nausea, number of AEs (150mg QW, G3, all cycles): 0 (0)
Pruritus, number of AEs (150mg QW, G3, all cycles): 0 (0)
Rash (all rash terms collated), number of AEs (150mg QW, G3, all cycles): 3
Stomatitis, number of AEs (150mg QW, G3, all cycles): 0 (0)
Vomiting, number of AEs (150mg QW, G3, all cycles): 0 (0)
Anorexia, number of AEs (150mg QW, G3, cycle 1): 0 (0)
Dermatitis acneiform, number of AEs (150mg QW, G3, cycle 1): 0 (0)
Diarrhea, number of AEs (150mg QW, G3, cycle 1): 0 (0)
Dry skin, number of AEs (150mg QW, G3, cycle 1): 0 (0)
Dysgeusia, number of AEs (150mg QW, G3, cycle 1): 0 (0)
Fatigue, number of AEs (150mg QW, G3, cycle 1): 0 (0)
Nausea, number of AEs (150mg QW, G3, cycle 1): 0 (0)
Pruritus, number of AEs (150mg QW, G3, cycle 1): 0 (0)
Stomatitis, number of AEs (150mg QW, G3, cycle 1): 0 (0)
Vomiting, number of AEs (150mg QW, G3, cycle 1): 0 (0)
Rash (all rash terms collated), number of AEs (150mg QW, G3, cycle 1, dose-limiting toxicity): 1
Anorexia, number of AEs (200mg QW, G1, all cycles): 1 (1)
Dermatitis acneiform, number of AEs (200mg QW, G1, all cycles): 0 (0)
Diarrhea, number of AEs (200mg QW, G1, all cycles): 2 (2)
Dry skin, number of AEs (200mg QW, G1, all cycles): 1 (1)
Dysgeusia, number of AEs (200mg QW, G1, all cycles): 0 (0)
Nausea, number of AEs (200mg QW, G1, all cycles): 4 (4)
Stomatitis, number of AEs (200mg QW, G1, all cycles): 2 (2)
Vomiting, number of AEs (200mg QW, G1, all cycles): 2 (2)
Anorexia, number of AEs (200mg QW, G1, cycle 1): 1 (1)
Dermatitis acneiform, number of AEs (200mg QW, G1, cycle 1): 0 (0)
Diarrhea, number of AEs (200mg QW, G1, cycle 1): 2 (2)
Dry skin, number of AEs (200mg QW, G1, cycle 1): 1 (1)
Dysgeusia, number of AEs (200mg QW, G1, cycle 1): 0 (0)
Nausea, number of AEs (200mg QW, G1, cycle 1): 4 (4)
Stomatitis, number of AEs (200mg QW, G1, cycle 1): 2 (2)
Vomiting, number of AEs (200mg QW, G1, cycle 1): 2 (2)
Anorexia, number of AEs (200mg QW, G2, all cycles): 0 (0)
Dermatitis acneiform, number of AEs (200mg QW, G2, all cycles): 0 (0)
Diarrhea, number of AEs (200mg QW, G2, all cycles): 0 (0)
Dry skin, number of AEs (200mg QW, G2, all cycles): 0 (0)
Dysgeusia, number of AEs (200mg QW, G2, all cycles): 0 (0)
Fatigue, number of AEs (200mg QW, G2, all cycles): 1 (1)
Nausea, number of AEs (200mg QW, G2, all cycles): 1 (1)
Rash (all rash terms collated), number of AEs (200mg QW, G2, all cycles): 4 (4)
Stomatitis, number of AEs (200mg QW, G2, all cycles): 0 (0)
Vomiting, number of AEs (200mg QW, G2, all cycles): 0 (0)
Anorexia, number of AEs (200mg QW, G2, cycle 1): 0 (0)
Dermatitis acneiform, number of AEs (200mg QW, G2, cycle 1): 0 (0)
Diarrhea, number of AEs (200mg QW, G2, cycle 1): 0 (0)
Dry skin, number of AEs (200mg QW, G2, cycle 1): 0 (0)
Dysgeusia, number of AEs (200mg QW, G2, cycle 1): 0 (0)
Fatigue, number of AEs (200mg QW, G2, cycle 1): 1 (1)
Nausea, number of AEs (200mg QW, G2, cycle 1): 1 (1)
Rash (all rash terms collated), number of AEs (200mg QW, G2, cycle 1): 4 (4)
Stomatitis, number of AEs (200mg QW, G2, cycle 1): 0 (0)
Vomiting, number of AEs (200mg QW, G2, cycle 1): 0 (0)
Anorexia, number of AEs (200mg QW, G3, all cycles): 0 (0)
Dermatitis acneiform, number of AEs (200mg QW, G3, all cycles): 1^c (1)
Diarrhea, number of AEs (200mg QW, G3, all cycles): 0 (0)
Dry skin, number of AEs (200mg QW, G3, all cycles): 0 (0)
Dysgeusia, number of AEs (200mg QW, G3, all cycles): 0 (0)
Fatigue, number of AEs (200mg QW, G3, all cycles): 0 (0)
Nausea, number of AEs (200mg QW, G3, all cycles): 0 (0)
Pruritus, number of AEs (200mg QW, G3, all cycles): 0 (0)
Rash (all rash terms collated), number of AEs (200mg QW, G3, all cycles): 3^c (3)
Stomatitis, number of AEs (200mg QW, G3, all cycles): 0 (0)
Vomiting, number of AEs (200mg QW, G3, all cycles): 0 (0)
Anorexia, number of AEs (200mg QW, G3, cycle 1): 0 (0)
